In ChEMBL document CHEMBL4680136, “Synthesis and antitumor activities investigation of a C-nucleoside analogue of ribavirin” (Eur J Med Chem, 2020):
Values after ≈ are worked out from the molar mass of the structure shown.

Tests used:
SNB-75 [1] = assay: Antiproliferative activity against human SNB-75 cells assessed as reduction in cell growth at 100 uM incubated for 72 hrs by MTT assay relative to control; format: functional
Caco-2 [2] = assay: Antiproliferative activity against human CaCo-2 cells assessed as reduction in cell growth at 100 uM incubated for 72 hrs by MTT assay relative to control; format: functional
SK-OV-3 [3] = assay: Antiproliferative activity against human SK-OV-3 cells assessed as reduction in cell growth incubated for 3 days by trypan blue exclusion assay; format: functional, cell-based; settings: SK-OV-3, 72 h
Method in brief: (§1)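 Ovarian lines grown in RPMI-1640 glutaMAX with 10% FBS, 5% CO2, 37°C. Cells seeded at 20 000 cells/well in 24-well plates and exposed to 0, 1, 10, 20, 30 or 50 μg/mL for 7 days. Viable cells were counted daily by trypan blue exclusion. At least three independent experiments in triplicate; mean ± standard deviation.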

IGROV-1 [4] = assay: Antiproliferative activity against human IGROV-1 cells assessed as reduction in cell growth incubated for 4 days by trypan blue exclusion assay; format: functional, cell-based; settings: IGROV-1, 96 h; method in brief: as §1
[5] = Cytotoxicity against human MET5A cells assessed as effect on cell morphology at 50 ug/ml measured upto 7 days by laser scanning confocal microscopy; format: cell-based; settings: 168 h, time <=7 day, dose 50 µg/ml
Method in brief: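 MeT-5A mesothelial cells, untreated or treated up to 50 μg/mL, were stained for actin cytoskeleton by immunofluorescence with DAPI-counterstained nuclei. Morphology was examined by laser scanning confocal microscopy on days 1, 3 and 7.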

SK-OV-3 [6] = assay: Antiproliferative activity against human SK-OV-3 cells assessed as reduction in cell growth incubated for 4 days by trypan blue exclusion assay; format: functional, cell-based; settings: SK-OV-3, 96 h; method in brief: as §1
C6 [7] = assay: Antiproliferative activity against rat C6 cells assessed as reduction in cell growth incubated for 72 hrs by MTT assay; format: functional, cell-based; settings: C6, 72 h
Huh-7 [8] = assay: Antiproliferative activity against human HuH-7 cells assessed as reduction in cell growth at 100 uM incubated for 72 hrs by MTT assay relative to control; format: functional
[9] = Cytotoxicity against human MET5A cells assessed as effect on cell morphology at 20 ug/ml measured upto 7 days by laser scanning confocal microscopy; format: cell-based; settings: 168 h, time <=7 day, dose 20 µg/ml
Method in brief: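 Healthy mesothelial MeT-5A cells, treated or untreated, were followed over days 1, 3 and 7. Actin cytoskeleton was stained by immunofluorescence (green) and nuclei with DAPI. Morphology was examined by laser scanning confocal microscopy.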

A-431 [10] = assay: Antiproliferative activity against human A-431 cells assessed as reduction in cell growth at 100 uM incubated for 72 hrs by MTT assay relative to control; format: functional
[11] = Toxicity in Swiss mouse assessed as effect on behaviour at 5 to 100 mg/kg, ip observed after 7 days; format: organism-based; settings: in vivo, 168 h, dose 5-100 mg/kg, time 7 day
Method in brief: (§2)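 Male 6-week-old Swiss mice were acclimatized 5-7 days and randomised into seven groups of 3. Six groups got a single i.p. injection at 5, 10, 25, 50, 75 or 100 mg/kg; controls were uninjected. Mice were monitored over the first 24 h, then daily for 7 days, recording mortality and behaviour.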

[12] = Toxicity in Swiss mouse assessed as abnormal appearance at 5 to 100 mg/kg, ip observed after 24 hrs; format: organism-based; settings: in vivo, dose 5-100 mg/kg
MDA-MB-435 [13] = assay: Antiproliferative activity against human MDA-MB-435 cells assessed as reduction in cell growth at 100 uM incubated for 72 hrs by MTT assay relative to control; format: functional
Caco-2 [14] = assay: Antiproliferative activity against human CaCo-2 cells assessed as reduction in cell growth incubated for 72 hrs by MTT assay; format: functional, cell-based; settings: Caco-2, 72 h
[15] = Toxicity in Swiss mouse assessed as abnormal behavior at 5 to 100 mg/kg, ip observed after 24 hrs; format: organism-based; settings: in vivo, dose 5-100 mg/kg; method in brief: as §2
[16] = Toxicity in Swiss mouse assessed as death rate at 5 to 100 mg/kg, ip observed after 24 hrs; format: organism-based; settings: in vivo, dose 5-100 mg/kg, read-out: Activity
Method in brief: (§3)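 Male 6-week-old Swiss mice, acclimatized 5-7 days, randomized into seven groups of 3. Single intraperitoneal injection at 5, 10, 25, 50, 75 or 100 mg/kg; controls housed alike without injection. Mice were monitored over the first 24 h, then daily for 7 days, recording mortality and behaviour.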

A-431 [17] = assay: Antiproliferative activity against human A-431 cells assessed as reduction in cell growth incubated for 72 hrs by MTT assay; format: functional, cell-based; settings: A-431, 72 h
IGROV-1 [18] = assay: Antiproliferative activity against human IGROV-1 cells assessed as reduction in cell growth incubated for 7 days by trypan blue exclusion assay; format: functional, cell-based; settings: IGROV-1, 168 h; method in brief: as §1
DU-145 [19] = assay: Antiproliferative activity against human DU-145 cells assessed as reduction in cell growth incubated for 72 hrs by MTT assay; format: functional, cell-based; settings: DU-145, 72 h
MDA-MB-231 [20] = assay: Antiproliferative activity against human MDA-MB-231 cells assessed as reduction in cell growth incubated for 72 hrs by MTT assay; format: functional, cell-based; settings: MDA-MB-231, 72 h
C6 [21] = assay: Antiproliferative activity against rat C6 cells assessed as reduction in cell growth at 100 uM incubated for 72 hrs by MTT assay relative to control; format: functional
SK-OV-3 [22] = assay: Antiproliferative activity against human SK-OV-3 cells assessed as reduction in cell growth incubated for 7 days by trypan blue exclusion assay; format: functional, cell-based; settings: SK-OV-3, 168 h; method in brief: as §1
B16-F10 [23] = assay: Antiproliferative activity against mouse B16-F10 cells assessed as reduction in cell growth incubated for 72 hrs by MTT assay; format: functional, cell-based; settings: B16-F10, 72 h
[24] = Toxicity in Swiss mouse assessed as death rate at 5 to 100 mg/kg, ip observed after 7 days; format: organism-based; settings: in vivo, dose 5-100 mg/kg, time 7 day, read-out: Activity; method in brief: as §3
B16-F10 [25] = assay: Antiproliferative activity against mouse B16-F10 cells assessed as reduction in cell growth at 100 uM incubated for 72 hrs by MTT assay relative to control; format: functional
[26] = Toxicity in Swiss mouse assessed as effect on body weight at 5 to 100 mg/kg, ip observed after 7 days; format: organism-based; settings: in vivo, 168 h, dose 5-100 mg/kg, time 7 day
MDA-MB-435 [27] = assay: Antiproliferative activity against human MDA-MB-435 cells assessed as reduction in cell growth incubated for 72 hrs by MTT assay; format: functional, cell-based; settings: MDA-MB-435, 72 h
IGROV-1 [28] = assay: Antiproliferative activity against human IGROV-1 cells assessed as reduction in cell growth incubated for 3 days by trypan blue exclusion assay; format: functional, cell-based; settings: IGROV-1, 72 h; method in brief: as §1
MDA-MB-231 [29] = assay: Antiproliferative activity against human MDA-MB-231 cells assessed as reduction in cell growth at 100 uM incubated for 72 hrs by MTT assay relative to control; format: functional
DU-145 [30] = assay: Antiproliferative activity against human DU-145 cells assessed as reduction in cell growth at 100 uM incubated for 72 hrs by MTT assay relative to control; format: functional
SNB-75 [31] = assay: Antiproliferative activity against human SNB-75 cells assessed as reduction in cell growth incubated for 72 hrs by MTT assay; format: functional, cell-based; settings: SNB-75, 72 h
[32] = Toxicity in Swiss mouse assessed as effect on food consumption at 5 to 100 mg/kg, ip observed after 7 days; format: organism-based; settings: in vivo, 168 h, dose 5-100 mg/kg, time 7 day
[33] = Toxicity in Swiss mouse assessed as systemic signs at 5 to 100 mg/kg, ip observed after 7 days; format: organism-based; settings: in vivo, 168 h, dose 5-100 mg/kg, time 7 day
Huh-7 [34] = assay: Antiproliferative activity against human HuH-7 cells assessed as reduction in cell growth incubated for 72 hrs by MTT assay; format: functional, cell-based; settings: Huh-7, 72 h

Structure (SMILES)	inhibition at 100 µM (SNB-75 [1]) [%]	inhibition at 100 µM (Caco-2 [2]) [%]	IC50 (SK-OV-3 [3]) [µg/mL]	IC50 (IGROV-1 [4]) [µg/mL]	IC50 (SK-OV-3 [6]) [µg/mL]	IC50 (C6 [7]) [µM]	inhibition at 100 µM (Huh-7 [8]) [%]	Activity [9]	inhibition at 100 µM (A-431 [10]) [%]	inhibition at 100 µM (MDA-MB-435 [13]) [%]	IC50 (Caco-2 [14]) [µM]	IC50 (A-431 [17]) [µM]	IC50 (IGROV-1 [18]) [µg/mL]	IC50 (DU-145 [19]) [µM]	IC50 (MDA-MB-231 [20]) [µM]	inhibition at 100 µM (C6 [21]) [%]	IC50 (SK-OV-3 [22]) [µg/mL]	IC50 (B16-F10 [23]) [µM]	inhibition at 100 µM (B16-F10 [25]) [%]	IC50 (MDA-MB-435 [27]) [µM]	further results
NC(=O)c1n[nH]nc1[C@@H]1O[C@H](CO)[C@@H](O)[C@H]1O	70	90	24.5 (≈ 100 µM)	22.8 (≈ 93.4 µM)	25.5 (≈ 104 µM)	2.15	60	Non-Toxic	80	80	8.05	0.58	23.8 (≈ 97.5 µM)	2.14	9.59	85	19 (≈ 77.8 µM)	1.52	80	1.9	Activity [5]: Non-Toxic; Activity [11]: Non-Toxic; Activity [12]: Non-Toxic; Activity [15]: Non-Toxic; mortality at 24 h [16]: 0%; mortality at 168 h [24]: 0%; Activity [26]: Non-Toxic; IC50 (IGROV-1 [28]): 23 µg/mL (≈ 94.2 µM); inhibition at 100 µM (MDA-MB-231 [29]): 80%; inhibition at 100 µM (DU-145 [30]): 85%; IC50 (SNB-75 [31]): 9.38 µM; Activity [32]: Non-Toxic; Activity [33]: Non-Toxic; IC50 (Huh-7 [34]): 22.2 µM
NC(=O)c1ncn([C@@H]2O[C@H](CO)[C@@H](O)[C@H]2O)n1 [RIBAVIRIN]	70	60	9 (≈ 36.9 µM)	21 (≈ 86 µM)	10 (≈ 40.9 µM)	13.5	60	Non-Toxic	70	50	34.5	3.18	16 (≈ 65.5 µM)	> 100	> 100	75	10 (≈ 40.9 µM)	3.5	80	38.3	IC50 (IGROV-1 [28]): 25 µg/mL (≈ 102 µM); inhibition at 100 µM (MDA-MB-231 [29]): 40%; inhibition at 100 µM (DU-145 [30]): 50%; IC50 (SNB-75 [31]): 18.5 µM; IC50 (Huh-7 [34]): 53.7 µM
